In ChEMBL document CHEMBL5252566, “Antioxidant mechanisms and products of four 4',5,7-trihydroxyflavonoids with different structural types” (RSC Med Chem, 2023):

Key:
Assay type in all cases: functional
HT-22 [1] = assay: Antioxidant activity in mouse HT-22 cells assessed as OH scavenging activity measured for 24 hrs by CCK-8 analysis
Summary of the method: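 HT22 cells are grown in DMEM/10% FBS at 37 °C, 5% CO2, seeded at 1 × 10^4 per well and left to adhere for 24 h. They are pretreated with sample at 50 μM final for 24 h (model group: medium), then exposed to Fenton reagent (200 μM H2O2 + 200 μM FeCl2) for 24 h. Medium is removed and CCK-8 added for 2 h; survival from A450, five wells per sample.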

[2] = Antioxidant activity assessed as DPPH radical scavenging activity incubated for 30 mins under dark condition by microplate reader analysis
Summary of the method: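 The radical solution is made from […] methanol solution and mixed with sample dissolved in methanol (ultrasonication at 40 °C). Incubation is 30 min dark at room temperature with read-out at A519. % scavenging vs no-sample blank; IC50 (final concentration giving 50% scavenging) from dose–response curve by linear regression, mean ± SD (n = 3).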

HT-22 [3] = assay: Antioxidant activity in mouse HT-22 cells assessed as OH scavenging activity by chromogenic analysis; set-up: concentration or dose not given beside the values
[4] = Antioxidant activity assessed as ABTS radical cation scavenging activity incubated for 10 mins under dark condition by microplate reader analysis
Summary of the method: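 ABTS˙+ is generated from 7.4 mM (NH4)2ABTS and 2.6 mM K2S2O8 solutions mixed 1:1 and kept dark at 27 °C for 12 h. It is diluted about 1:20 with water, then mixed with methanolic samples for 10 min dark at 27 °C and read at A734. % scavenging vs no-sample blank; IC50 from dose–response curve by linear regression, mean ± SD (n = 3).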

[5] = Antioxidant activity assessed as oxygen scavenging activity measured every 30 sec for 5 min by UV-vis spectrophotometer analysis
Summary of the method: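 Superoxide generation uses pyrogallol autoxidation: sample plus pyrogallol (60 mM stock in 1 mM HCl) in 0.05 M Tris-HCl, pH 7.4. A325 is recorded every 30 s for 5 min. Scavenging comes from the absorbance increase over 5 min relative to no-sample control; IC50 from dose–response curve, mean ± SD (n = 3).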

Compound | IC50 [2] | IC50 [4] | IC50 [5] | Activity (HT-22 [1]) | Activity (HT-22 [3])
O=c1c(O)c(-c2ccc(O)cc2)oc2cc(O)cc(O)c12 [KAEMPFEROL] | 15.5 µM | 4.73 µM | 81.6 µM | 69.4% | 74.46%
O=C1O[C@H]([C@@H](O)CO)C(O)=C1O [ASCORBIC ACID] |  |  |  |  | 84.27%
O=C1C[C@@H](c2ccc(O)cc2)Oc2cc(O)cc(O)c21 [NARINGENIN] | 1730 µM | 13 µM | 24.2 µM | 80.65% | 33.85%

Second part, led by results:

IC50 [2] | IC50 [4] | IC50 [5] | Compound | Activity (HT-22 [1]) | Activity (HT-22 [3])
19.8 µM | 10.3 µM | 963 µM | Cc1c(C)c2c(c(C)c1O)CCC(C)(C(=O)O)O2 (centres undefined) [TROLOX] |  | 
1230 µM | 10.2 µM | 88.8 µM | O=c1c(-c2ccc(O)cc2)coc2cc(O)cc(O)c12 [GENISTEIN] | 68.54% | 36.39%
2760 µM | 18.2 µM | 68.9 µM | O=c1cc(-c2ccc(O)cc2)oc2cc(O)cc(O)c12 [APIGENIN] | 73.32% | 33.26%
